The values below come from ChEMBL document CHEMBL3046238, “Synthesis and biological activity evaluation of 1,2,3-thiadiazole derivatives as potential elicitors with highly systemic acquired resistance” (2009).

Common to all, as to format: functional
The test system of assay [1] is Alternaria mali. The experiment in a line: Antifungal activity against Alternaria mali assessed as growth inhibition at 50 ug/mL measured after 2 days post dose. As to conditions: for inhibition of growth at 50 µg/mL: 48 h, read-out: GI.
For assay [2], the system named is Phomopsis asparagi. The assay can be described thus: Antifungal activity against Phomopsis asparagi assessed as growth inhibition at 50 ug/mL measured after 2 days post dose.
For assay [3], the system named is Fusarium fujikuroi. The experiment in a line: Antifungal activity against Fusarium fujikuroi assessed as growth inhibition at 50 ug/mL measured after 2 days post dose. As to conditions: for inhibition of growth at 50 µg/mL: 48 h, read-out: GI.
Assay [4] relates to Colletotrichum lagenaria. The assay can be described thus: Antifungal activity against Colletotrichum lagenaria assessed as growth inhibition at 50 ug/mL measured after 2 days post dose. As to conditions: 48 h, read-out: GI.
Assay [5] has as its system Alternaria kikuchiana. The experiment in a line: Antifungal activity against Alternaria kikuchiana assessed as growth inhibition at 50 ug/mL measured after 2 days post dose. As to conditions: for inhibition of growth at 50 µg/mL: 48 h, read-out: GI.
For assay [6], the system named is Alternaria solani. The experiment in a line: Antifungal activity against Alternaria solani assessed as growth inhibition at 50 ug/mL measured after 2 days post dose. As to conditions: 48 h, read-out: GI.
For assay [7], the system named is Fusarium oxysporum. The assay can be described thus: Antifungal activity against Fusarium oxysporum assessed as growth inhibition at 50 ug/mL measured after 2 days post dose. As to conditions: for inhibition of growth at 50 µg/mL: 48 h, read-out: GI.
Assay [8] concerns Tobacco mosaic virus. The assay can be described thus: Induction of systemic acquired resistance against Tobacco mosaic virus (TMV) in tobacco plants exposed to 500 ug/mL compound through leaf spray followed by 7 days culture under green house conditions assessed as inhibition of viral growth in leaves infected with Tobacco mosaic virus (TMV) measured 72 hr post viral infection by half-leaf juice rubbing method. More on the design: scale not given: the % may be the effect or the level left. A digest of the protocol: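 Tobacco plants received compound by leaf spray or by soil irrigation, with double-distilled water as CK. Newly grown leaves were then rub-inoculated with TMV (5.88×10-2 μg/mL), and plants were kept at 25 °C for 72 h. Lesions on inoculated leaves were counted. Inhibition = (CK−A)/CK×100 from mean lesion numbers versus control.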

In assay [9] the test system is Cytospora mali. The experiment in a line: Antifungal activity against Valsa mali assessed as growth inhibition at 50 ug/mL measured after 2 days post dose. As to conditions: for inhibition of growth at 50 µg/mL: 48 h, read-out: GI.
For assay [10], the system named is Botrytis cinerea. The experiment in a line: Antifungal activity against Botryotinia fuckeliana assessed as growth inhibition at 50 ug/mL measured after 2 days post dose. As to conditions: for inhibition of growth at 50 µg/mL: 48 h, read-out: GI.
Assay [11] concerns Puccinia triticina. The assay can be described thus: Antifungal activity against Puccinia triticina inoculated on 500 ug/mL compound pre-treated wheat plants with 3 to 5 leaves assessed as growth inhibition. The method in brief:
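Healthy wheat plants at the 3-5 leaf stage were sprayed with compound (500 μg/mL) and then inoculated with spores. Inhibition percentage was calculated against the corresponding spore stack.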

In assay [12] the test system is Fusarium oxysporum f. sp. vasinfectum. The assay can be described thus: Antifungal activity against Fusarium oxysporum f. sp. vasinfectum assessed as growth inhibition at 50 ug/mL measured after 2 days post dose. As to conditions: for inhibition of growth at 50 µg/mL: 48 h, read-out: GI.
The subject of assay [13] is Mycosphaerella arachidis. The assay can be described thus: Antifungal activity against Mycosphaerella arachidis assessed as growth inhibition at 50 ug/mL measured after 2 days post dose. As to conditions: 48 h, read-out: GI.
Assay [14] relates to Colletotrichum gloeosporioides. The assay can be described thus: Antifungal activity against Glomerella cingulata assessed as growth inhibition at 50 ug/mL measured after 2 days post dose. As to conditions: for inhibition of growth at 50 µg/mL: 48 h, read-out: GI.
Assay [15] deals with Fusarium graminearum. The assay can be described thus: Antifungal activity against Fusarium graminearum assessed as growth inhibition at 50 ug/mL measured after 2 days post dose. As to conditions: 48 h, read-out: GI. The method in brief:
(§1)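 Compound stock at 500 μg/mL in DMF, diluted with sterile water in the dish and mixed into potato dextrose agar before setting. A 4 mm diameter fungal plug is placed on the plate and cultured at 24-26 °C. Colony diameter is measured after 2 days.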

The subject of assay [16] is Ustilaginoidea virens. The experiment in a line: Antifungal activity against Villosiclava virens assessed as growth inhibition at 50 ug/mL measured after 2 days post dose. As to conditions: for inhibition of growth at 50 µg/mL: 48 h, read-out: GI.
The subject of assay [17] is Sclerotinia sclerotiorum. The experiment in a line: Antifungal activity against Sclerotinia sclerotiorum assessed as growth inhibition at 50 ug/mL measured after 2 days post dose. As to conditions: 48 h, read-out: GI.
The test system of assay [18] is Phytophthora infestans. The experiment in a line: Antifungal activity against Phytophthora infestans assessed as growth inhibition at 50 ug/mL measured after 2 days post dose. As to conditions: for inhibition of growth at 50 µg/mL: 48 h, read-out: GI. A digest of the protocol:
as §1

The test system of assay [19] is Ceratobasidium cereale. The experiment in a line: Antifungal activity against Ceratobasidium cereale assessed as growth inhibition at 50 ug/mL measured after 2 days post dose. As to conditions: for inhibition of growth at 50 µg/mL: 48 h, read-out: GI.
For assay [20], the system named is Rhizoctonia solani. The experiment in a line: Antifungal activity against Rhizoctonia solani assessed as growth inhibition at 50 ug/mL measured after 2 days post dose. As to conditions: for inhibition of growth at 50 µg/mL: 48 h, read-out: GI.
The subject of assay [21] is Botryosphaeria berengeriana. The assay can be described thus: Antifungal activity against Botryosphaeria berengeriana assessed as growth inhibition at 50 ug/mL measured after 2 days post dose. As to conditions: 48 h, read-out: GI.

Active and inactive are the calls of the source. The calls are words filed in the database; no cut-off is given here.

For the molecule `COc1ccc(-c2csc(NC(=O)c3snnc3C)n2)cc1`, the inhibition of growth at 50 µg/mL in assay [1] is 15.5%; in [3], 10.5%; in [4], 5.9%; in assay [6] it was 4%; in assay [7] it was 3.3%; in assay [9], 8.7%. The inhibition of growth at 50 µg/mL was 0% in assay [12]; 14.3% in assay [13]; 4% in assay [14]; 25% in assay [15]; 5.6% in assay [17]. Moreover, the “growth inhibition (GI)” value in assay [2], in assay [5], in [10] and in [16] was “inactive” throughout. For the same molecule, in assay [8], the Activity was 35%. In addition, the “growth inhibition (GI)” value in [11] is 45%.
For the molecule `CCCCCCc1cnc(NC(=O)c2snnc2C)s1`, the “growth inhibition (GI)” value in assay [1], in [2], in assay [7], in [12], in [14] and in [16] was “inactive” throughout. The inhibition of growth at 50 µg/mL in [3] came out at 64.3%; in assay [4] it was 26.7%; in assay [5], 0%; in assay [6] it was 21%; in assay [9], 31%; in [10], 25%. Also, the inhibition of growth at 50 µg/mL in assay [13] turned out to be 29.4%; in assay [15] it was 0%; in assay [17], 71.4%. For the same molecule, the Activity in [8] was determined as 0%.
Turning to `CCCc1sc(NC(=O)c2snnc2C)nc1-c1ccc(Cl)cc1Cl`, the inhibition of growth at 50 µg/mL was determined as 6.9% in assay [1]; 21.1% in assay [3]; 11.8% in assay [4]; 4% in [6]; 10% in assay [7]; 4.3% in assay [9]. Further, the inhibition of growth at 50 µg/mL came to 3.6% in assay [12]; 35.7% in assay [13]; 12% in [14]; 25% in assay [15]; 22.2% in [17]. Further, the “growth inhibition (GI)” value in [2], in [5], in assay [10] and in [16] was “inactive” in each case. Moreover, in assay [8], the Activity was 20%. For the same molecule, the “growth inhibition (GI)” value in [11] was 30%.
Turning to `CCc1cnc(NC(=O)c2snnc2C)s1`, the inhibition of growth at 50 µg/mL was 25% in [1]; 31.3% in assay [2] (48 h, read-out: GI); 0% in assay [3]; 26.7% in assay [4]; 43.8% in assay [5]; 21% in assay [6]. In addition, the inhibition of growth at 50 µg/mL in assay [7] was found to be 53.3%; in [9], 61.1%; in assay [10], 0%; in [12], 5%; in [13] it was 35.7%; in assay [14] it was 36.8%. For the same molecule, the inhibition of growth at 50 µg/mL in assay [15] stood at 50%; in [16] it was 50%; in assay [17] it was 3.3%. In assay [8], the Activity worked out at 30%.
As for `Cc1ccc(-c2nnc(-c3snnc3C)o2)s1`, the inhibition of growth at 50 µg/mL stood at 38.9% in assay [1]; 21.1% in assay [3]; 36.8% in [6]; 0% in assay [19]; 31.3% in [7]; 0% in [20]. Further, the inhibition of growth at 50 µg/mL in [21] was determined as 39.7%; in [9] it was 0%; in assay [10], 0%; in [12] it was 0%; in assay [13], 9%; in assay [14], 13.8%. Moreover, the inhibition of growth at 50 µg/mL in assay [15] stood at 21.1%; in assay [16], 0%; in [17] it was 40.5%. Besides, the “growth inhibition (GI)” value in [18] was “inactive”. Moreover, the result in assay [8] was inactive. Besides, the “growth inhibition (GI)” value in assay [11] stood at 0%.
Regarding `CCCCCCCc1nnc(-c2snnc2C)o1`, the inhibition of growth at 50 µg/mL in assay [1] is 38.9%; in assay [18] it was 100%; in assay [3], 21.1%; in assay [6], 31.6%; in assay [19], 0%; in assay [7], 12.5%. Further, the inhibition of growth at 50 µg/mL turned out to be 26.6% in assay [20]; 25.4% in assay [21]; 0% in assay [9]; 0% in assay [10]; 0% in assay [12]; 0% in assay [13]. Further, the inhibition of growth at 50 µg/mL came to 42.1% in [14], 34.2% in assay [15], 0% in assay [16] and 32.1% in assay [17]. In assay [8], the Activity is given as 0%. The “growth inhibition (GI)” value in [11] is 83%.
In the case of `Cc1nnsc1-c1nnc(-c2snnc2C)o1`, the inhibition of growth at 50 µg/mL in assay [1] came to 0%; in [3] it was 21.1%; in assay [6], 44.7%; in assay [19], 0%; in assay [7], 31.3%; in assay [20], 0%. In addition, the inhibition of growth at 50 µg/mL amounted to 38.1% in assay [21]; 0% in assay [9]; 0% in assay [10]; 0% in [12]; 13.6% in assay [13]; 13.8% in assay [14]. Also, the inhibition of growth at 50 µg/mL in assay [15] was found to be 31.6%; in assay [16], 0%; in assay [17] it was 32.1%. For the same molecule, the “growth inhibition (GI)” value in assay [18] is “inactive”. In assay [8], the Activity amounted to 0%. For the same molecule, in assay [11], the “growth inhibition (GI)” value came out at 28%.
On to `Cc1ccc(-c2nnc(-c3snnc3C)o2)c(Cl)n1`, for which the inhibition of growth at 50 µg/mL in assay [1] was 24.1%; in assay [18] it was 30%; in assay [3], 17.2%; in assay [6] it was 0%; in assay [19], 13.8%; in assay [7] it was 0%. Further, the inhibition of growth at 50 µg/mL in [20] came to 22.2%; in [21], 38.9%; in [9] it was 22.2%; in assay [10] it was 17.2%; in [12], 0%; in assay [13], 23.5%. Further, the inhibition of growth at 50 µg/mL turned out to be 0% in assay [14], 31% in assay [15], 17.6% in assay [16] and 0% in assay [17]. For the same molecule, the Activity in assay [8] came to 30%. For the same molecule, the “growth inhibition (GI)” value in assay [11] worked out at 17%.
In the case of `CCc1cc(-c2nnc(-c3snnc3C)o2)nn1C`, the “growth inhibition (GI)” value in [1], in assay [3], in [19], in [20], in assay [9] and in assay [10] was “inactive” throughout. The “growth inhibition (GI)” value in assay [12] and in assay [16] was “inactive” each time. Moreover, the inhibition of growth at 50 µg/mL in [18] is 17.1%; in [6] it was 17.9%; in [7], 26.5%; in [21] it was 16.7%; in assay [13], 33.3%; in assay [14] it was 42.1%. Also, the inhibition of growth at 50 µg/mL in [15] was 27.8%; in assay [17], 0%. Besides, the Activity in assay [8] amounted to 20%. Moreover, in assay [11], the “growth inhibition (GI)” value was 20%.
